Results from ChEMBL document CHEMBL3751814, “6-Methylpurine derived sugar modified nucleosides: Synthesis and in vivo antitumor activity in D54 tumor expressing M64V-Escherichia coli purine nucleoside phosphorylase” (Eur J Med Chem, 2016).
Activity calls are given as the source filed them. The rule behind the calls is not given here.

Test system: D54MG
Assay: Antitumor activity against human D54MG cells expressing Escherichia coli PNP M64V mutant xenografted in nude mouse assessed as inhibition of tumor growth at 10 and 20 mg/kg, administered via peritoneal cavity 5 times a day (every 2 hrs) for 3 consecutive days measured on day 17 to 19 after tumor implantation
Format: functional, organism-based
Conditions: not given
Outline: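 Xenograft: parental and M64V-PNP-transduced D54MG human glioma cells mixed so 10% express M64V; 2 x 10⁷ total cells injected sc into flanks of nu/nu nude mice. At ~300 mg tumors (day 17), ip dosing 5 times daily (every 2 h) for 3 consecutive days at 5, 10 or 20 mg/kg; 6 mice/group. Tumors measured with calipers twice weekly; weight = length x width²/2; mean and SEM.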

Row | Compound | inhibition
1 | Cc1ncnc2c1ncn2[C@@H]1O[C@H]([C@H](C)O)[C@@H](O)[C@H]1O | Active

Test system: not listed separately
Assay: Terminal half life of compound in mouse at 100 mg/kg, ip by reverse phase HPLC analysis
Format: ADME, organism-based
Conditions: in vivo, read-out: beta t1/2

Row | Compound | half-life [min]
2 | Cc1ncnc2c1ncn2[C@@H]1O[C@H]([C@H](C)O)[C@@H](O)[C@H]1O | 21

Test system: not listed separately
Assay: Terminal half life of compound in mouse plasma at 67 mg/kg, ip by reverse phase HPLC analysis
Format: ADME, organism-based
Conditions: read-out: beta t1/2

Row | Compound | half-life [min]
3 | Cc1ncnc2c1ncn2[C@H]1C[C@H](O)[C@@H](CO)O1 | 14

Target: T1, Purine nucleoside phosphorylase (Homo sapiens, UniProt P00491)
T1 sequence (P00491 whole entry): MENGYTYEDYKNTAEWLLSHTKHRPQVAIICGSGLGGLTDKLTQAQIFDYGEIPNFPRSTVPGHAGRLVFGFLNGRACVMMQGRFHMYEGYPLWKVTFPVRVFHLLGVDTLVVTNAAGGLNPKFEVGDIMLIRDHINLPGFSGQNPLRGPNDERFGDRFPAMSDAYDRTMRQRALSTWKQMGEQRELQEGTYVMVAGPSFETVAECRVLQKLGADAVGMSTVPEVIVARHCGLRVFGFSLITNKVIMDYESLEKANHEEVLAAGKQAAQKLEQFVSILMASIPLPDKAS
Assay: Prodrug activation assessed as recombinant human PNP-mediated compound cleavage at 100 uM by reverse phase HPLC analysis
Conditions: not given
Outline: (§1)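 Cleavage assay: 100 µM substrate in 50 mM potassium phosphate pH 7.4, with enzyme amount adjusted for a linear rate, at 25°C; aliquots at 0, 0.25, 0.5, 1, 2 h, stopped by boiling, filtered. Reverse-phase C-18 HPLC, 50 mM ammonium dihydrogen phosphate pH 4.5 with 1.25–5% acetonitrile, 254 nm detection. Specific activity = nmol product/mg protein/time. Detection limit 1 nmol/mg/hr; mean of at least two experiments.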

Row | Compound | Drug metabolism [nmol/mg/h]
4 | Cc1ncnc2c1ncn2[C@@H]1O[C@H]([C@H](C)O)[C@@H](O)[C@H]1O | < 1
5 | Cc1ncnc2c1ncn2[C@H]1C[C@H](O)[C@@H](CO)O1 | 35
6 | Cc1ncnc2c1ncn2[C@@H]1O[C@H](CO)[C@@H](O)[C@H]1O | 12
7 | OC[C@H]1O[C@@H](n2cnc3c(O)ncnc32)[C@H](O)[C@@H]1O [INOSINE] | 391000

Target: T2, S-methyl-5'-thioadenosine phosphorylase (Homo sapiens, UniProt Q13126)
T2 sequence (Q13126 whole entry): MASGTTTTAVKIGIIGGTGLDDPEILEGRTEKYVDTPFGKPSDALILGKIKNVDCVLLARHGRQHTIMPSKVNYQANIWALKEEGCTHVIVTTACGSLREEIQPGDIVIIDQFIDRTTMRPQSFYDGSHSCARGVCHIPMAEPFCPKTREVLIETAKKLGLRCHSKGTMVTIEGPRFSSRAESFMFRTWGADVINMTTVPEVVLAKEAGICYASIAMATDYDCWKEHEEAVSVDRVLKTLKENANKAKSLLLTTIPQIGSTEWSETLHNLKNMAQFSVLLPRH
Assay: Prodrug activation assessed as recombinant human MTAP-mediated compound cleavage at 100 uM by reverse phase HPLC analysis
Conditions: not given
Outline: as §1

Row | Compound | Drug metabolism [nmol/mg/h]
8 | Cc1ncnc2c1ncn2[C@@H]1O[C@@H](CO)[C@@H](O)[C@H]1O | < 1
9 | Cc1ncnc2c1ncn2[C@@H]1O[C@H]([C@H](C)O)[C@@H](O)[C@H]1O | 4
10 | Cc1ncnc2c1ncn2[C@H]1C[C@H](O)[C@@H](CO)O1 | < 1
11 | Nc1ncnc2c1ncn2[C@@H]1O[C@H](CO)[C@@H](O)[C@H]1O [ADENOSINE] | 596

Test system: not listed separately
Assay: Prodrug activation assessed as recombinant Escherichia coli PNP-mediated compound cleavage at 100 uM by reverse phase HPLC analysis
Conditions: not given
Outline: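 Cleavage assay: 100 µM substrate in 50 mM potassium phosphate pH 7.4, with enzyme amount adjusted for a linear rate, at 25°C; aliquots at 0, 0.25, 0.5, 1, 2 h, stopped by boiling, filtered. Specific activity = nmol product/mg protein/time. Detection limit 1 nmol/mg/hr; mean of at least two experiments.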

Row | Compound | Drug metabolism [nmol/mg/h]
12 | Cc1ncnc2c1ncn2[C@@H]1O[C@@H](CO)[C@@H](O)[C@H]1O | 218
13 | Cc1ncnc2c1ncn2[C@@H]1O[C@H]([C@H](C)O)[C@@H](O)[C@H]1O | 915
14 | Cc1ncnc2c1ncn2[C@H]1C[C@H](O)[C@@H](CO)O1 | 528000
15 | Cc1ncnc2c1ncn2[C@@H]1O[C@H](CO)[C@@H](O)[C@H]1O | 96000
16 | OC[C@H]1O[C@@H](n2cnc3c(O)ncnc32)[C@H](O)[C@@H]1O [INOSINE] | 342000

Test system: not listed separately
Assay: Prodrug activation assessed as recombinant Escherichia coli PNP M64V mutant-mediated compound cleavage at 100 uM by reverse phase HPLC analysis
Conditions: not given

Row | Compound | Drug metabolism [nmol/mg/h]
17 | Cc1ncnc2c1ncn2[C@@H]1O[C@@H](CO)[C@@H](O)[C@H]1O | 10000
18 | Cc1ncnc2c1ncn2[C@@H]1O[C@H]([C@H](C)O)[C@@H](O)[C@H]1O | 86000
19 | Cc1ncnc2c1ncn2[C@H]1C[C@H](O)[C@@H](CO)O1 | 593000
20 | Cc1ncnc2c1ncn2[C@@H]1O[C@H](CO)[C@@H](O)[C@H]1O | 176000

Test system: not listed separately
Assay: Prodrug activation assessed as recombinant Trichomonas vaginalis PNP-mediated compound cleavage at 100 uM by reverse phase HPLC analysis
Conditions: not given
Outline: as §1

Row | Compound | Drug metabolism [nmol/mg/h]
21 | Cc1ncnc2c1ncn2[C@@H]1O[C@@H](CO)[C@@H](O)[C@H]1O | 10000
22 | Cc1ncnc2c1ncn2[C@@H]1O[C@H]([C@H](C)O)[C@@H](O)[C@H]1O | 8400
23 | Cc1ncnc2c1ncn2[C@H]1C[C@H](O)[C@@H](CO)O1 | 484000
24 | Cc1ncnc2c1ncn2[C@@H]1O[C@H](CO)[C@@H](O)[C@H]1O | 155000
25 | OC[C@H]1O[C@@H](n2cnc3c(O)ncnc32)[C@H](O)[C@@H]1O [INOSINE] | 154000
26 | Nc1ncnc2c1ncn2[C@@H]1O[C@H](CO)[C@@H](O)[C@H]1O [ADENOSINE] | 501000

Target: Purine nucleoside phosphorylase (Sulfolobus solfataricus (strain ATCC 35092 / DSM 1617 / JCM 11322 /P2), UniProt P50389)
Sequence (P50389 whole entry): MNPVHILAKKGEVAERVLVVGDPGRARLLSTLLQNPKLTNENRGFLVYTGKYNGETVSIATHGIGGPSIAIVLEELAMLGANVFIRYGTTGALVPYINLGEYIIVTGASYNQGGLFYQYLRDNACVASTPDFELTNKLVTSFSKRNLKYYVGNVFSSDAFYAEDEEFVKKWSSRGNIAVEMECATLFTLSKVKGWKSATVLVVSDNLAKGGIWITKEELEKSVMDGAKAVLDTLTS
Assay: Prodrug activation assessed as recombinant Sulfolobus solfataricus MTAP-mediated compound cleavage at 100 uM by reverse phase HPLC analysis
Conditions: saccharolobus solfataricus
Outline: as §1

Row | Compound | Drug metabolism [nmol/mg/h]
27 | Cc1ncnc2c1ncn2[C@@H]1O[C@@H](CO)[C@@H](O)[C@H]1O | 1400
28 | Cc1ncnc2c1ncn2[C@@H]1O[C@H]([C@H](C)O)[C@@H](O)[C@H]1O | 1500
29 | Cc1ncnc2c1ncn2[C@H]1C[C@H](O)[C@@H](CO)O1 | 12000
30 | Cc1ncnc2c1ncn2[C@@H]1O[C@H](CO)[C@@H](O)[C@H]1O | 4000
31 | OC[C@H]1O[C@@H](n2cnc3c(O)ncnc32)[C@H](O)[C@@H]1O [INOSINE] | 84000
32 | Nc1ncnc2c1ncn2[C@@H]1O[C@H](CO)[C@@H](O)[C@H]1O [ADENOSINE] | 57000

Target: 5'-methylthioadenosine/S-adenosylhomocysteine nucleosidase (Escherichia coli O157:H7, UniProt P0AF14)
Sequence (P0AF14 whole entry): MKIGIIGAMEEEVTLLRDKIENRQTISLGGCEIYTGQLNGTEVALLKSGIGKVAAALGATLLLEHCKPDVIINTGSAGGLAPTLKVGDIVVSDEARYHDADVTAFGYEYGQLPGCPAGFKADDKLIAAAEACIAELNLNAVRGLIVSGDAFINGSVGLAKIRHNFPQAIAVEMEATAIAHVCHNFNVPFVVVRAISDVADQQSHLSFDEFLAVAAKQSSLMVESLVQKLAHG
Assay: Prodrug activation assessed as recombinant Escherichia coli SAH/MTA hydrolase-mediated compound cleavage at 100 uM by reverse phase HPLC analysis
Conditions: not given
Outline: (§2)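 Reactions held 50 mM potassium phosphate (pH 7.4) and 100 µM substrate at 25°C. Enzyme was titrated to keep cleavage linear: native F. tularensis PNP from crude extract or recombinant E. coli SAH/MTA hydrolase. Samples were taken at 0–2 h and stopped by boiling. Base and nucleoside were resolved by C18 reverse-phase HPLC at 254 nm. Activity is nmol/mg protein/hr, the average of at least two experiments; detection limit is 1 nmol/mg/hr.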

Row | Compound | Drug metabolism [nmol/mg/h]
33 | Cc1ncnc2c1ncn2[C@@H]1O[C@@H](CO)[C@@H](O)[C@H]1O | 36
34 | Cc1ncnc2c1ncn2[C@@H]1O[C@H]([C@H](C)O)[C@@H](O)[C@H]1O | 51
35 | Cc1ncnc2c1ncn2[C@H]1C[C@H](O)[C@@H](CO)O1 | 30
36 | Cc1ncnc2c1ncn2[C@@H]1O[C@H](CO)[C@@H](O)[C@H]1O | 290
37 | Nc1ncnc2c1ncn2[C@@H]1O[C@H](CO)[C@@H](O)[C@H]1O [ADENOSINE] | 2100

Test system: not listed separately
Assay: Prodrug activation assessed as Francisella tularensis PNP-mediated compound cleavage at 100 uM by reverse phase HPLC analysis
Conditions: not given
Outline: as §2

Row | Compound | Drug metabolism [nmol/mg/h]
38 | Cc1ncnc2c1ncn2[C@@H]1O[C@@H](CO)[C@@H](O)[C@H]1O | 180
39 | Cc1ncnc2c1ncn2[C@@H]1O[C@H]([C@H](C)O)[C@@H](O)[C@H]1O | 100
40 | Cc1ncnc2c1ncn2[C@H]1C[C@H](O)[C@@H](CO)O1 | 3900
41 | Cc1ncnc2c1ncn2[C@@H]1O[C@H](CO)[C@@H](O)[C@H]1O | 4800
42 | OC[C@H]1O[C@@H](n2cnc3c(O)ncnc32)[C@H](O)[C@@H]1O [INOSINE] | 2000
43 | Nc1ncnc2c1ncn2[C@@H]1O[C@H](CO)[C@@H](O)[C@H]1O [ADENOSINE] | 2100

Test system: not listed separately
Assay: Prodrug activation in human D54MG cells expressing Escherichia coli PNP M64V mutant xenografted in nude mouse assessed as Escherichia coli PNP M64V mutant-mediated compound cleavage per mg of tumor tissue at 5-20 mg/kg administered via peritoneal cavity 5 times a day (every 2 hrs) for 3 consecutive days measured on day 17
Format: organism-based
Conditions: in vivo, ip
Outline: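 Tumor extracts were taken from mice bearing D54 xenografts with 10% M64V-PNP-expressing cells, removed at start of treatment (day 17). Cleavage of the prodrug substrate was reported as nmoles cleaved/mg-hr; N = 3.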

Row | Compound | Drug metabolism [nmol/mg/h]
44 | Cc1ncnc2c1ncn2[C@@H]1O[C@H]([C@H](C)O)[C@@H](O)[C@H]1O | 365

Test system: not listed separately
Assay: Antitumor activity against human D54MG cells expressing Escherichia coli PNP M64V mutant xenografted in mouse assessed as time for tumor growth delay at maximum tolerated dose
Format: functional
Conditions: not given
Outline: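 Subcutaneous flank xenografts in nude mice (nu/nu) used a 90/10 mix of parental and M64V PNP-transduced D54MG glioma cells (2 x 10⁷ total cells). Starting on day 17, when tumors were about 300 mg, mice received ip doses of 5, 10 or 20 mg/kg five times daily (every 2 h) for 3 days, with 6 mice per group. Calipers were read twice weekly and weight was taken as length x width²/2.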

Row | Compound | Time [days]
45 | Cc1ncnc2c1ncn2[C@@H]1O[C@H]([C@H](C)O)[C@@H](O)[C@H]1O | >32

Test system: not listed separately
Assay: Prodrug activation in human D54MG cells expressing Escherichia coli PNP xenografted in nude mouse assessed as Escherichia coli PNP-mediated compound cleavage per mg of tumor tissue
Conditions: in vivo

Row | Compound | Drug metabolism [nmol/mg/h]
46 | Cc1ncnc2c1ncn2[C@H]1C[C@H](O)[C@@H](CO)O1 | 40

Test system: not listed separately
Assay: Antitumor activity against human D54MG cells expressing Escherichia coli PNP xenografted in mouse assessed as time for tumor growth delay at 67 mg/kg
Format: functional
Conditions: not given

Row | Compound | Time [days]
47 | Cc1ncnc2c1ncn2[C@H]1C[C@H](O)[C@@H](CO)O1 | 22

Test system: not listed separately
Assay: Antitumor activity against human D54MG cells expressing Escherichia coli PNP xenografted in nude mouse assessed as time for tumor growth delay at 33 mg/kg
Format: functional
Conditions: not given

Row | Compound | Time [days]
48 | Cc1ncnc2c1ncn2[C@H]1C[C@H](O)[C@@H](CO)O1 | 22
